One data set concerns xenograft models. The settings on record: doses lower than 50 mg/kg (ip daily); cited from earlier work.
Data set [1] has as its system human ether-a-go-go-related gene (hERG) potassium channel. Particulars: cited from earlier work.
A further data set relates to breast cancer BT-474. The settings on record: after 72 h treatment; cited from earlier work.
Data set [2] has as its system melanoma A375 cells expressing GFP-LC3. Description: GFP-LC3 reporter autophagy assay. The format is cell-based, human. The settings on record: 24 h treatment; for GFP-LC3-positive autophagosomes (fluorescent dots per cell): different concentrations. The essentials: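 A375 melanoma cells were stably transfected with EGFP-LC3B and G418-selected; the clone used was validated with 10 μM chloroquine. Cells on glass-bottom plates were exposed to varied compound concentrations for 24 h, fixed in 4% PFA and Hoechst 33342-stained. GFP-LC3 perinuclear dots per cell were counted by fluorescence microscopy, ten fields per dose, four independent replicates.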

In the next data set the test system is several tumor cell lines. Particulars: cited from earlier work.
Data set [3] is described as follows: Liver microsomal stability, mouse and human, UDPGA. The format is in vitro ADME. Particulars: for m,h-LM % at 120 min / m,h-LM t1/2: mouse and human liver microsomes; for m,h-LM % at 120 min: UDPGA, compound remaining at 120 min; for half-life at 4.6 μM: mouse and human, liver microsomes with alamethicin, pH 7.5; for m,h-LM t1/2: UDPGA cofactor. The essentials: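 Phase II: compound from a 10 mM DMSO stock (4.6 μM final) was preincubated 15 min at 37 °C with mouse or human liver microsomes plus alamethicin in 0.1 M Tris-HCl pH 7.5, 10% DMSO. UDPGA, D-saccharic acid lactone and MgCl₂ were added and incubated 2 h at 37 °C. Samples at 0–120 min were quenched in cold MeCN with internal standard. No-cofactor matrix controls were run. Mean of ≥2 experiments, duplicates.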

In the next data set the test system is BT-474 cells. Description: Apoptosis in BT-474. Particulars: BT-474, different concentrations, 24 h. The format is cell-based, human. In short, it runs like this: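 Poly-caspase activity detected with a live-cell red/green caspase apoptosis detection kit. Cleaved PARP measured by immunoblot in TBS-T with 5% BSA: primary antibody 1:2000, GAPDH loading control 1:100000, HRP-conjugated secondaries 1:10000.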

The nature of the next data set: Tolerability studies. It is filed as in vivo, female CD1 mice. The settings on record: for reduction in body weight: after 8 days. In short, it runs like this:
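Female CD1 mice (8–9 weeks, 4-day acclimation), 3 per group, received ip compound in saline; controls got saline ip daily. Regimens: 138 μmol/kg daily or every other day; 69 μmol/kg daily or 3 days on/2 off, over an 8-day period. Behavior, body weight, food and water intake were recorded daily. Weight on the pre-treatment day was set to 100%.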

The next data set concerns A375 xenografts. As to the kind of experiment: A375 subcutaneous xenograft model. The format is in vivo, female NMRI-Foxn1nu mice.
Where [4] appears, read: 30 mg/kg ip, 3/5 d schedule, day 15.

Structures can show the parent of a compound that is named as a salt. Some results are limits rather than exact numbers.

On to `CCN(CC)CCCC(C)Nc1ccnc2cc(Cl)ccc12` (stereo not shown) [CQ, Chloroquine], for which, in the data set with xenograft models, the “efficacy in xenograft models” value is recorded as “completely ineffective”. In addition, in data set [1], the “concentrations blocking hERG activity” value was “single-digit”.

Consider `CN1CCN(Cc2cc(CNC3(c4ccccc4F)CCCC3)ccc2O)CC1` [Compound 1a, 4-[[[1-(2-fluorophenyl)cyclopentyl]amino]methyl]-2-[(4-methylpiperazin-1-yl)methyl]phenol], for which the IC50 in the data set on breast cancer BT-474 was 30.1 µM.

For the compound `CN1CCC(Cc2cccc(CNC3(c4ccc(F)cc4)CCCC3)c2)CC1` [Compound 1e], the IC50 in the data set on breast cancer BT-474 was 2.1 µM. Further, the “GFP-LC3-positive autophagosomes (fluorescent dots per cell)” value in data set [2] is listed as “dose-dependent accumulation”. In addition, in the data set on several tumor cell lines, the “in vitro anticancer activity, times higher than CQ” value is given as “up to 50 times”. For the same compound, in [3], the “m,h-LM % at 120 min” value is listed as > 95% and the half-life at 4.6 μM is > 2 h.

In the case of `COc1cc(F)ccc1C1(NCc2cccc(CC3CCN(C)CC3)c2)CCCC1` [Compound 5, 1-(4-Fluoro-2-methoxy-phenyl)-N-[[3-[(1-methyl-4-piperidyl)methyl]phenyl]methyl]cyclopentanamine Dihydrochloride], in [3], the “m,h-LM % at 120 min” value was > 95% and the half-life at 4.6 μM is > 2 h.

Consider `CN1CCC(Cc2cccc(CNC3(c4ccc(F)cc4O)CCCC3)c2)CC1` [Compound 6, 5-Fluoro-2-[1-[[3-[(1-methyl-4-piperidyl)methyl]phenyl]methylamino]cyclopentyl]phenol Dihydrochloride], for which, in [3], the “m,h-LM % at 120 min” value is reported as > 95% and the half-life at 4.6 μM is > 2 h.

For `CN1CCC(Cc2cccc(CNC3(c4ccc(F)c(F)c4)CCCC3)c2)CC1` [Compound 7, 1-(3,4-Difluorophenyl)-N-[[3-[(1-methyl-4-piperidyl)methyl]phenyl]methyl]cyclopentanamine;dihydrochloride], in data set [3], the “m,h-LM % at 120 min” value was > 95% and the half-life at 4.6 μM is > 2 h.

In the case of `COc1cc(C2(NCc3cccc(CC4CCN(C)CC4)c3)CCCC2)ccc1F` [Compound 9, 1-(4-Fluoro-3-methoxy-phenyl)-N-[[3-[(1-methyl-4-piperidyl)methyl]phenyl]methyl]cyclopentanamine Dihydrochloride], in data set [3], the “m,h-LM % at 120 min” value was > 95% and the half-life at 4.6 μM was > 2 h.

Regarding `CN1CCC(Cc2cccc(CNC3(c4ccc(F)c(O)c4)CCCC3)c2)CC1` [Compound 10, 2-Fluoro-5-[1-[[3-[(1-methyl-4-piperidyl)methyl]phenyl]methylamino]cyclopentyl]phenol Dihydrochloride], the “m,h-LM % at 120 min” value in data set [3] was > 95%.

As to `CN1CCC(Cc2cc(CNC3(c4ccc(F)cc4)CCCC3)ccc2F)CC1` [Compound 11, N-[[4-Fluoro-3-[(1-methyl-4-piperidyl)methyl]phenyl]methyl]-1-(4-fluorophenyl)cyclopentanamine Dihydrochloride], the half-life at 4.6 μM in [3] was > 2 h.

Consider `CN1CCC(Cc2cc(CNC3(c4ccc(F)cc4)CCCC3)ccc2O)CC1` [Compound 12, 4-[[[1-(4-Fluorophenyl)cyclopentyl]amino]methyl]-2-[(1-methyl-4-piperidyl)methyl]phenol Dihydrochloride], for which the half-life at 4.6 μM in data set [3] is > 2 h.

As for `CN1CCC(Cc2ccc(F)c(CNC3(c4ccc(F)cc4)CCCC3)c2)CC1` [Compound 14, N-[[2-Fluoro-5-[(1-methyl-4-piperidyl)methyl]phenyl]methyl]-1-(4-fluorophenyl)cyclopentanamine Dihydrochloride], in [3], the half-life at 4.6 μM was > 2 h.

Consider `CN1CCC(Cc2ccc(O)c(CNC3(c4ccc(F)cc4)CCCC3)c2)CC1` [Compound 15, 2-[[[1-(4-Fluorophenyl)cyclopentyl]amino]methyl]-4-[(1-methyl-4-piperidyl)methyl]phenol Dihydrochloride], for which the half-life at 4.6 μM in data set [3] is > 2 h.

For `CN1CCC(Cc2cc(CNC3(c4ccc(F)cc4)CCCC3)c(F)cc2F)CC1` [Compound 16, N-[[2,4-Difluoro-5-[(1-methyl-4-piperidyl)methyl]phenyl]methyl]-1-(4-fluorophenyl)cyclopentanamine Dihydrochloride], the half-life at 4.6 μM in data set [3] was > 2 h.

Turning to `CN1CC2(CC(Cc3cccc(CNC4(c5ccc(F)cc5)CCCC4)c3)C2)C1` [Compound 21, 1-(4-Fluorophenyl)-N-[[3-[(2-methyl-2-azaspiro[3.3]heptan-6-yl)methyl]phenyl]methyl]cyclopentanamine Dihydrochloride], the half-life at 4.6 μM in data set [3] is > 2 h.

Regarding `COc1cc(F)ccc1C1(NCc2ccc(F)c(CC3CCN(C)CC3)c2)CCCC1` [Compound 22, 1-(4-Fluoro-2-methoxy-phenyl)-N-[[4-fluoro-3-[(1-methyl-4-piperidyl)methyl]phenyl]methyl]cyclopentanamine Dihydrochloride], the half-life at 4.6 μM in [3] was > 2 h.

For the compound `Fc1ccc(C2(NCc3ccc(F)c(CC4CCNCC4)c3)CCCC2)cc1` [Compound 24, 1-(4-Fluorophenyl)-N-[[4-fluoro-3-(4-piperidylmethyl)phenyl]methyl]cyclopentanamine Dihydrochloride], the “caspase-activity and cleaved PARP protein levels” value in the data set on BT-474 cells is “dose-dependent induction”. Besides, in “Tolerability studies” (69 μmol/kg (31 mg/kg) ip daily), the “reduction in body weight” value was ≤ 5%. The “tolerability (body weight, water and food intake)” value in “Tolerability studies” (69 μmol/kg (31 mg/kg) ip, 3/5 d schedule, 15-day period) is reported as “well tolerated”. Moreover, the “signs of arched backs and lethargy” value in the data set “Tolerability studies” (138 μmol/kg (62 mg/kg) ip daily) is “did not observe clear signs of arched backs and lethargy”. In addition, the animal body weight entry in “Tolerability studies” (138 μmol/kg (62 mg/kg) ip daily, after 2 days of treatment) was “significantly reduced”. For the same compound, the “reduction in body weight” value in the data set “Tolerability studies” (138 μmol/kg (62 mg/kg) ip every other day) was ≤ 5%. The “increase in fluorescent dots compared with 1e” value in [2] (all the doses tested) is on record as “significantly higher increase”. Also, the “GFP-LC3-positive autophagosomes (fluorescent dots per cell)” value in data set [2] is listed as “dose-dependent accumulation”. Besides, the “tumor expression of REV-ERB target genes BMAL1 and PEPCK” value with A375 xenografts (30 mg/kg ip for 2 days, tumors collected after 48 h, versus control) is “significantly higher expression”. Besides, in the data set with A375 xenografts (setting [4]), the “average tumor volume (excised tumors)” value came out at 307.7 mm^3 and the average tumor weight was found to be 0.365 g. For the same compound, the “effects on body weight” value in the data set on A375 xenografts (30 mg/kg ip, 3/5 d schedule, mice bearing A375 xenografts) is listed as “negligible effects”. In [3], the “m,h-LM t1/2” value is > 2 h and the half-life at 4.6 μM is > 2 h.

`Fc1ccc(C2(NCc3cc(CC4CCNCC4)ccc3F)CCCC2)cc1` [Compound 25, 1-(4-Fluorophenyl)-N-[[2-fluoro-5-(4-piperidylmethyl)phenyl]methyl]cyclopentanamine Dihydrochloride]: in data set [3], the “m,h-LM t1/2” value was > 2 h.

Take `CCN(CCO)CCCC(C)Nc1ccnc2cc(Cl)ccc12` (stereo not shown) [HCQ, hydroxychloroquine]: the “concentrations blocking hERG activity” value in data set [1] is “single-digit”.

These data come from article PMC10788905 (Journal of Medicinal Chemistry, 2023).
